Reference: ChEMBL document CHEMBL1641508, “Effect of structurally constrained oxime-ether linker on PPAR subtype selectivity: Discovery of a novel and potent series of PPAR-pan agonists” (Bioorg Med Chem, 2011)
Active and inactive are the calls of the source. No cut-off for these calls is given here.

Key:
[1] = molecular target: T1, Peroxisome proliferator-activated receptor delta (Homo sapiens) (UniProt Q03181); test: Agonist activity at human PPARdelta expressed in HepG2 cells co-transfected with PPRE3-TK-luc assessed as beta-galactosidase activity after 20 to 22 hrs by luciferase based transactivation assay relative to GW-501516; type: functional, cell-based
T1 sequence (whole entry): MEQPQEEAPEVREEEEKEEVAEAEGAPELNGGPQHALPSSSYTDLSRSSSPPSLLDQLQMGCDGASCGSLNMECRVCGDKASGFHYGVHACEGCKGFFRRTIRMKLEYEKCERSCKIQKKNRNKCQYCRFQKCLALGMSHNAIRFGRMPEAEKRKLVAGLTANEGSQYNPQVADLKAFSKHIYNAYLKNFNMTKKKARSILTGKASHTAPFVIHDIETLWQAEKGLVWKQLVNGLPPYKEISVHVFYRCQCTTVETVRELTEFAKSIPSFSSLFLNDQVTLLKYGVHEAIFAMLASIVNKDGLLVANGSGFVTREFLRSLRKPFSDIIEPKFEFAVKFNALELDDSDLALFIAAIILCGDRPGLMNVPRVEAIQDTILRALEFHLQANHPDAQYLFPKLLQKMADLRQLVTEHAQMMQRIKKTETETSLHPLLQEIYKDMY
Outline: (§1)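 HepG2 (MEM, 10% FBS, NEAA, pyruvate, pen/strep) seeded 400,000 cells/well, transfected (Superfect) with pSG5 vector carrying full-length hPPAR cDNA plus PPRE3-TK-luc; 3 h at 37 °C, 5% CO2, then ligand-containing medium added, 20–22 h.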

[2] = molecular target: T2, Peroxisome proliferator-activated receptor alpha (Homo sapiens) (UniProt Q07869); test: Agonist activity at human PPARalpha expressed in HepG2 cells co-transfected with PPRE3-TK-luc assessed as beta-galactosidase activity after 20 to 22 hrs by luciferase based transactivation assay relative to WY-14643; type: functional, cell-based; outline: as §1
T2 sequence (whole entry): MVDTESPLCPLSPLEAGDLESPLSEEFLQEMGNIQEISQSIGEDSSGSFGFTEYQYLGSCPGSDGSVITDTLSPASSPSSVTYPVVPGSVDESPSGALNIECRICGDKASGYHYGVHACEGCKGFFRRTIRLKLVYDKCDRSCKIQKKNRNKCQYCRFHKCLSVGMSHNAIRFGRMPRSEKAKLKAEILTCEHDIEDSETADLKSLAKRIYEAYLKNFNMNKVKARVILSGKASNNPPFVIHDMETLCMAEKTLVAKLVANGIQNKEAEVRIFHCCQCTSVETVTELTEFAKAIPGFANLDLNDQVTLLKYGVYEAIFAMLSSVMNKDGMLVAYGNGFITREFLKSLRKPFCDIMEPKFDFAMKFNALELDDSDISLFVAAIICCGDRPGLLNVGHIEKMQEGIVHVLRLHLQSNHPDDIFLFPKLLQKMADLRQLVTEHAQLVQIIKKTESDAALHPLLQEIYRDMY

Mus musculus [3] = test: Antihyperglycemic activity in db/db mouse assessed as reduction of serum glucose level at 3 mg/kg, po qd for 14 days relative to control; type: functional; design: scale not given: the % may be the effect or the level left
Outline: (§2)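 Male db/db mice, 12–14 weeks, 30–40 g, tail-bled before the study. Groups of six were matched for plasma glucose, TG and TC. Dosing was oral once daily for 14 days, with vehicle 0.5% methylcellulose in water, and mice were fed ad libitum. About 1 h after the last dose, mice were tail-bled and serum/plasma glucose and TG measured. Values are % change versus vehicle-treated mice, mean ± SD (n = 6).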

Mus musculus [4] = test: Antihyperlipidemic activity in db/db mouse assessed as reduction of serum triglyceride level at 3 mg/kg, po qd for 14 days relative to control; type: functional; design: scale not given: the % may be the effect or the level left; outline: as §2
[5] = molecular target: T3, Peroxisome proliferator-activated receptor delta (Homo sapiens, UniProt Q03181); test: Agonist activity at human PPARdelta expressed in HepG2 cells co-transfected with PPRE3-TK-luc assessed as beta-galactosidase activity after 20 to 22 hrs by luciferase based transactivation assay; type: functional, cell-based
T3 sequence (Q03181 whole entry): T1 sequence (whole entry)

[6] = molecular target: T4, Peroxisome proliferator-activated receptor gamma (Homo sapiens, UniProt P37231); type: functional, cell-based, HepG2
T4 sequence (P37231 whole entry): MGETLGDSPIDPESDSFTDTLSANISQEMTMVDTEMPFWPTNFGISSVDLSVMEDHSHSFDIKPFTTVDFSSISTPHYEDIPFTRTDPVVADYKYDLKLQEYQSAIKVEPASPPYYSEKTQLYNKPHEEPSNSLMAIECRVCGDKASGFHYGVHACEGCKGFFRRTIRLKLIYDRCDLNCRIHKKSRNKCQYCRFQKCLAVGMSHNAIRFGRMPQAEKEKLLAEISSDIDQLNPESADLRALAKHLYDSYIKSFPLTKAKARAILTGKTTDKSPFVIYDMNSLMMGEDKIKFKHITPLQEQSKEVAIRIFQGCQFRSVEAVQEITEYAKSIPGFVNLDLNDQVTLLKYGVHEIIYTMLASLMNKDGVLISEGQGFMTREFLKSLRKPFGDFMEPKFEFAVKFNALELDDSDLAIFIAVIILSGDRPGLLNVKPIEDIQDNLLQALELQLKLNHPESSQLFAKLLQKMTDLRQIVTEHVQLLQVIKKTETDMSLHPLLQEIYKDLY

[7] = molecular target: T5, Peroxisome proliferator-activated receptor alpha (Homo sapiens, UniProt Q07869); test: Agonist activity at human PPARalpha expressed in HepG2 cells co-transfected with PPRE3-TK-luc assessed as beta-galactosidase activity after 20 to 22 hrs by luciferase based transactivation assay; type: functional, cell-based
T5 sequence (Q07869 whole entry): T2 sequence (whole entry)

Syrian golden hamster [8] = test: Antihyperlipidemic activity in high fat-high cholesterol-fructose fed hamster assessed as increase of serum HDL-cholesterol level at 10 mg/kg, po qd for 14 days; type: functional, organism-based; design: dose 10 mg/kg; conditions: Mesocricetus auratus
Mus musculus [9] = test: Antihyperglycemic activity in db/db mouse assessed as reduction of serum glucose level at 10 mg/kg, po qd for 14 days relative to control; type: functional; design: scale not given: the % may be the effect or the level left; outline: as §2
Syrian golden hamster [10] = test: Antihyperlipidemic activity in high fat-high cholesterol-fructose fed hamster assessed as decrease of serum LDL-cholesterol level at 10 mg/kg, po qd for 14 days; type: functional, organism-based; design: dose 10 mg/kg; conditions: Mesocricetus auratus
Mus musculus [11] = test: Antihyperlipidemic activity in db/db mouse assessed as reduction of serum triglyceride level at 10 mg/kg, po qd for 14 days relative to control; type: functional; design: scale not given: the % may be the effect or the level left; outline: as §2

Row | Compound | Emax [1] | Emax [2] | also measured
1 | CC/C(=N\OCc1nc(-c2ccc(C)cc2)oc1C)c1ccc(OCC(=O)O)cc1 | 49.2% | 68.5% | –
2 | CCO[C@@H](Cc1ccc(OCCc2ccc(OS(C)(=O)=O)cc2)cc1)C(=O)O [TESAGLITAZAR] | – | – | Activity (Mus musculus [3]): -60.2%; Activity (Mus musculus [4]): -54.4%
3 | CCC/C(=N\OCc1nc(-c2ccccc2)oc1C)c1ccc(OCC(=O)O)c(C)c1 | 51.7% | 14.1% | –
4 | CCC/C(=N\OCc1nc(-c2ccc(C)cc2)oc1C)c1ccc(OCC(=O)O)c(C)c1 | 46.8% | 33.3% | –
5 | CC/C(=N\OCc1sc(-c2ccc(C(F)(F)F)cc2)nc1C)c1ccc(OCC(=O)O)cc1 | 41.4% | 97.5% | –
6 | C/C(=N\OCc1nc(-c2ccc(C)cc2)oc1C)c1ccc(OCC(=O)O)c(C)c1 | 67.6% | 45.3% | EC50 [5]: 300 nM; EC50 [6]: 400 nM; EC50 [7]: 150 nM
7 | C/C(=N\OCc1nc(-c2ccccc2)oc1C)c1ccc(OCC(=O)O)c(C)c1 | 74.5% | 84.5% | EC50 [5]: 800 nM; EC50 [6]: 300 nM; Activity (Syrian golden hamster [8]): Active; Activity (Mus musculus [9]): -59.9%; EC50 [7]: 500 nM; Activity (Syrian golden hamster [10]): Active; Activity (Mus musculus [11]): -52.4%
8 | CCC/C(=N\OCc1sc(-c2ccc(C(F)(F)F)cc2)nc1C)c1ccc(OCC(=O)O)c(C)c1 | 48.3% | 58.7% | –
9 | Cc1cc(/C(=N/OCc2nc(-c3ccccc3)oc2C)C2CCCCC2)ccc1OCC(=O)O | 58.8% | 9.7% | –
10 | Cc1ccc(-c2nc(CO/N=C(/c3ccc(OCC(=O)O)c(C)c3)C3CCCCC3)c(C)o2)cc1 | 56.6% | 14.1% | –
11 | CC/C(=N\OCc1nc(-c2ccc(C)cc2)oc1C)c1ccc(OCC(=O)O)c(C)c1 | 56.3% | 72.6% | –
12 | C/C(=N\OCc1nc(-c2ccc(C)cc2)oc1C)c1ccc(OCC(=O)O)cc1 | 48.1% | 51.1% | –
13 | Cc1cc(/C(=N/OCc2sc(-c3ccc(C(F)(F)F)cc3)nc2C)C2CCCCC2)ccc1OCC(=O)O | 98.7% | 57.9% | EC50 [5]: 700 nM; EC50 [6]: 1000 nM; EC50 [7]: 1600 nM
14 | Cc1cc(SCc2sc(-c3ccc(C(F)(F)F)cc3)nc2C)ccc1OCC(=O)O | – | 76.9% | –
15 | C/C(=N\OCc1sc(-c2ccc(C(F)(F)F)cc2)nc1C)c1ccc(OCC(=O)O)cc1 | 60.6% | 86.2% | –
16 | CC/C(=N\OCc1sc(-c2ccc(C(F)(F)F)cc2)nc1C)c1ccc(OCC(=O)O)c(C)c1 | 61.9% | 96.4% | EC50 [5]: 800 nM; EC50 [6]: 800 nM; EC50 [7]: 120 nM
17 | C/C(=N\OCc1nc(-c2ccccc2)oc1C)c1ccc(OCC(=O)O)cc1 | 52.1% | 58.8% | –
18 | CC(C)(Oc1ccc(CCNC(=O)c2ccc(Cl)cc2)cc1)C(=O)O [BEZAFIBRATE] | – | – | EC50 [5]: 18900 nM; EC50 [6]: 57200 nM
19 | C/C(=N\OCc1sc(-c2ccc(C(F)(F)F)cc2)nc1C)c1ccc(OCC(=O)O)c(C)c1 | 90.1% | 99.8% | EC50 [5]: 10 nM; EC50 [6]: 6 nM; Activity (Syrian golden hamster [8]): Active; Activity (Mus musculus [9]): -23.2%; EC50 [7]: 8 nM; Activity (Syrian golden hamster [10]): Active; Activity (Mus musculus [11]): -36.5%
20 | CC/C(=N\OCc1nc(-c2ccccc2)oc1C)c1ccc(OCC(=O)O)cc1 | 46.4% | 42.5% | –
21 | CC/C(=N\OCc1nc(-c2ccccc2)oc1C)c1ccc(OCC(=O)O)c(C)c1 | 72.3% | 56.4% | –
